Test results: article PMC5292677 (Leukemia, 2016)

System: patients with myelofibrosis
Assay: Phase I safety: drug-related adverse events, DLTs, tolerability
Type: in vivo, human
In short: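 Design was 3+3 dose escalation of oral test compound QD (75–400 mg) or BID (100–400 mg) in 28-day cycles. AEs were graded by CTCAE v4.0 with causality, alongside labs, ECGs, vital signs and physical exams. A DLT was grade 4 cytopenia, other grade 3/4 hematologic toxicity, or grade 3/4 non-hematologic toxicity, excluding manageable GI events. The population was all patients dosed ≥1 time.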

[1] = baseline platelet count <100 × 10^9/l
[2] = baseline platelet count <100 × 10^9/l (n=16)
[3] = baseline platelet count ⩾100 × 10^9/l
[4] = baseline platelet count ⩾100 × 10^9/l (n=32)

SMILES: C[C@H](Nc1cc(-c2cnn(C)c2)cc(Nc2cnccn2)n1)c1ccc(F)cc1 [NS-018]
- Cases of anemia (grade 2) (300 mg QD): 1 case
- Rate of discontinuations owing to AEs (300 mg QD): 13%
- Drug-related anemia, Grade 1/2 (300 mg QD (n=16)): 1 (6) n (%)
- Drug-related anemia, all grades (300 mg QD (n=16)): 1 (6) n (%)
- Drug-related diarrhea, all grade (300 mg QD (n=16)): 2 (13) n (%)
- Drug-related diarrhea, grade 3 or 4 (300 mg QD (n=16)): 0 n (%)
- Drug-related dizziness, all grade (300 mg QD (n=16)): 3 (19) n (%)
- Drug-related dizziness, grade 3 or 4 (300 mg QD (n=16)): 1 (6) n (%)
- Drug-related esophageal reflux, all grade (300 mg QD (n=16)): 1 (6) n (%)
- Drug-related esophageal reflux, grade 3 or 4 (300 mg QD (n=16)): 0 n (%)
- Drug-related headache, all grade (300 mg QD (n=16)): 2 (13) n (%)
- Drug-related headache, grade 3 or 4 (300 mg QD (n=16)): 0 n (%)
- Drug-related nausea, all grade (300 mg QD (n=16)): 0 n (%)
- Drug-related paresthesia, all grade (300 mg QD (n=16)): 1 (6) n (%)
- Drug-related paresthesia, grade 3 or 4 (300 mg QD (n=16)): 0 n (%)
- Drug-related thrombocytopenia, Grade 1/2 (300 mg QD (n=16)): 0 n (%)
- Drug-related thrombocytopenia, Grade 3 (300 mg QD (n=16)): 2 (13) n (%)
- Drug-related thrombocytopenia, Grade 4 (300 mg QD (n=16)): 1 (6) n (%)
- Drug-related thrombocytopenia, all grades (300 mg QD (n=16)): 3 (19) n (%)
- Drug-related vomiting, all grade (300 mg QD (n=16)): 1 (6) n (%)
- Drug-related vomiting, grade 3 or 4 (300 mg QD (n=16)): 0 n (%)
- Drug-related weight increased, all grade (300 mg QD (n=16)): 0 n (%)
- Drug-related grade 3 dyspnea (300 mg QD cohort): 6%
- Patients who discontinued owing to AEs (beyond DLT) (400 mg BID): 2 patients
- Drug-related anemia, Grade 1/2 (400 mg BID (n=8)): 1 (13) n (%)
- Drug-related anemia, Grade 3 (400 mg BID (n=8)): 1 (13) n (%)
- Drug-related anemia, Grade 4 (400 mg BID (n=8)): 0 n (%)
- Drug-related anemia, all grades (400 mg BID (n=8)): 2 (25) n (%)
- Drug-related diarrhea, all grade (400 mg BID (n=8)): 1 (13) n (%)
- Drug-related diarrhea, grade 3 or 4 (400 mg BID (n=8)): 0 n (%)
- Drug-related dizziness, all grade (400 mg BID (n=8)): 2 (25) n (%)
- Drug-related dizziness, grade 3 or 4 (400 mg BID (n=8)): 1 (13) n (%)
- Drug-related esophageal reflux, all grade (400 mg BID (n=8)): 0 n (%)
- Drug-related headache, all grade (400 mg BID (n=8)): 1 (13) n (%)
- Drug-related headache, grade 3 or 4 (400 mg BID (n=8)): 0 n (%)
- Drug-related nausea, all grade (400 mg BID (n=8)): 0 n (%)
- Drug-related paresthesia, all grade (400 mg BID (n=8)): 0 n (%)
- Drug-related thrombocytopenia, Grade 1/2 (400 mg BID (n=8)): 0 n (%)
- Drug-related thrombocytopenia, Grade 3 (400 mg BID (n=8)): 1 (13) n (%)
- Drug-related thrombocytopenia, Grade 4 (400 mg BID (n=8)): 0 n (%)
- Drug-related thrombocytopenia, all grades (400 mg BID (n=8)): 1 (13) n (%)
- Drug-related vomiting, all grade (400 mg BID (n=8)): 0 n (%)
- Drug-related weight increased, all grade (400 mg BID (n=8)): 0 n (%)
- DLT: grade 3 dizziness (400 mg BID cohort): 1 patient
- Tolerability as judged by the Safety Review Committee (400 mg BID/QD, based on proportion of drug-related neurological AEs): intolerable
- Drug-related anemia, Grade 1/2 (400 mg QD (n=4)): 1 (25) n (%)
- Drug-related anemia, all grades (400 mg QD (n=4)): 1 (25) n (%)
- Drug-related diarrhea, all grade (400 mg QD (n=4)): 1 (25) n (%)
- Drug-related diarrhea, grade 3 or 4 (400 mg QD (n=4)): 0 n (%)
- Drug-related dizziness, all grade (400 mg QD (n=4)): 1 (25) n (%)
- Drug-related dizziness, grade 3 or 4 (400 mg QD (n=4)): 0 n (%)
- Drug-related esophageal reflux, all grade (400 mg QD (n=4)): 0 n (%)
- Drug-related headache, all grade (400 mg QD (n=4)): 0 n (%)
- Drug-related nausea, all grade (400 mg QD (n=4)): 1 (25) n (%)
- Drug-related nausea, grade 3 or 4 (400 mg QD (n=4)): 0 n (%)
- Drug-related paresthesia, all grade (400 mg QD (n=4)): 1 (25) n (%)
- Drug-related paresthesia, grade 3 or 4 (400 mg QD (n=4)): 0 n (%)
- Drug-related thrombocytopenia, all grades (400 mg QD (n=4)): 0 n (%)
- Drug-related vomiting, all grade (400 mg QD (n=4)): 0 n (%)
- Drug-related weight increased, all grade (400 mg QD (n=4)): 1 (25) n (%)
- Drug-related weight increased, grade 3 or 4 (400 mg QD (n=4)): 0 n (%)
- Recommended phase II dose (RP2D) (QD, oral): 300 mg
- Additional patients (beyond DLT) who discontinued owing to AEs (all cohorts): 7 patients
- Dose reduction owing to dizziness (all cohorts): 4 n
- Patients with dose reductions owing to AEs (all cohorts): 11 patients
- Patients with dose-limiting toxicities (DLTs) (all cohorts (n=48)): 2 patients
- Treatment discontinuation because of AEs (all cohorts (n=48), data cutoff 21 July 2015): 8 n
- Drug-related anemia, Grade 1/2 (all dose cohorts (n=48)): 4 (8) n (%)
- Drug-related anemia, Grade 3 (all dose cohorts (n=48)): 3 (6) n (%)
- Drug-related anemia, Grade 4 (all dose cohorts (n=48)): 0 n (%)
- Drug-related anemia, all grades (all dose cohorts (n=48)): 7 (15) n (%)
- Drug-related diarrhea, all grade (all dose cohorts (n=48)): 7 (15) n (%)
- Drug-related diarrhea, grade 3 or 4 (all dose cohorts (n=48)): 0 n (%)
- Drug-related dizziness, all grade (all dose cohorts (n=48)): 11 (23) n (%)
- Drug-related dizziness, grade 3 or 4 (all dose cohorts (n=48)): 3 (6) n (%)
- Drug-related esophageal reflux, all grade (all dose cohorts (n=48)): 3 (6) n (%)
- Drug-related esophageal reflux, grade 3 or 4 (all dose cohorts (n=48)): 0 n (%)
- Drug-related headache, all grade (all dose cohorts (n=48)): 3 (6) n (%)
- Drug-related headache, grade 3 or 4 (all dose cohorts (n=48)): 0 n (%)
- Drug-related nausea, all grade (all dose cohorts (n=48)): 9 (19) n (%)
- Drug-related nausea, grade 3 or 4 (all dose cohorts (n=48)): 1 (2) n (%)
- Drug-related paresthesia, all grade (all dose cohorts (n=48)): 4 (8) n (%)
- Drug-related paresthesia, grade 3 or 4 (all dose cohorts (n=48)): 1 (2) n (%)
- Drug-related thrombocytopenia, Grade 1/2 (all dose cohorts (n=48)): 5 (10) n (%)
- Drug-related thrombocytopenia, Grade 3 (all dose cohorts (n=48)): 5 (10) n (%)
- Drug-related thrombocytopenia, Grade 4 (all dose cohorts (n=48)): 3 (6) n (%)
- Drug-related thrombocytopenia, all grades (all dose cohorts (n=48)): 13 (27) n (%)
- Drug-related vomiting, all grade (all dose cohorts (n=48)): 3 (6) n (%)
- Drug-related vomiting, grade 3 or 4 (all dose cohorts (n=48)): 0 n (%)
- Drug-related weight increased, all grade (all dose cohorts (n=48)): 4 (8) n (%)
- Drug-related weight increased, grade 3 or 4 (all dose cohorts (n=48)): 0 n (%)
- Drug-related anemia, all grades (all patients (n=48)): 15%
- Drug-related anemia, grade 3/4 (all patients (n=48)): 6%
- Drug-related dizziness (all patients (n=48)): 23%
- Drug-related nausea (all patients (n=48)): 19%
- Drug-related thrombocytopenia, all grades (all patients (n=48)): 27%
- Drug-related thrombocytopenia, grade 3/4 (all patients (n=48)): 17%
- Drug-related thrombocytopenia, all grades [1]: 44%
- Drug-related thrombocytopenia, grade 3/4 [1]: 38%
- Drug-related thrombocytopenia, Grade 1/2 [2]: 1 (6) n (%)
- Drug-related thrombocytopenia, Grade 3 [2]: 3 (19) n (%)
- Drug-related thrombocytopenia, Grade 4 [2]: 3 (19) n (%)
- Drug-related thrombocytopenia, all grades [2]: 7 (44) n (%)
- Drug-related thrombocytopenia, all grades [3]: 19%
- Drug-related thrombocytopenia, grade 3/4 [3]: 6%
- Drug-related thrombocytopenia, Grade 1/2 [4]: 4 (13) n (%)
- Drug-related thrombocytopenia, Grade 3 [4]: 2 (6) n (%)
- Drug-related thrombocytopenia, Grade 4 [4]: 0 n (%)
- Drug-related thrombocytopenia, all grades [4]: 6 (19) n (%)
- Grade 4 neurologic events (during the study): No grade 4 neurologic events
